# Rpn11 inh – inhibitors of human proteasome Rpn11; human 26S proteasome, Ub4-pepOG fluorescence polarization; 20S core pre-blocked with epoxomicin; inhibition, % at 20 µM; hit rate 0.59% among 360,000; O00487; AID 588493;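 active = inhibition at 20 µM, scaled to each plate's controls, above about 33%, limit read from the data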
# aDG glyco act – increases alpha dystroglycan glycosylation | Pro5-aDG cells, alpha-DG glycosylation AlphaScreen (IIH6); 0% Pro5, 100% B10-LARGE cell signal | activation, % at 10 µM | hit rate 0.22% among 360,000;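 active = activation of at least 8% versus controls, or a plate z-score of at least 8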;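 note: Pro5 are CHO cells carrying HIG-tagged alpha-DG that lacks glycosylation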
# TPT1 inhibitor – C. albicans TPT1 enzyme inhibition | recombinant caTPT1, FP RNA substrate dephosphorylation | inhibition, % at 5 µM | hit rate 0.81% among 300,000;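 active = inhibition above the mean of all tested compounds plus 3 SD, set per screening campaign, cut at about 24% in these data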
# CSN inh – blocks human CSN-mediated cullin deneddylation. hit rate 0.38% among 360,000. Q92905. AID 651999. inhibition, % at 12.5 µM. Purified CSN, SCF-Nedd8-OG deneddylation, fluorescence polarization;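 active = pattern-corrected inhibition above about 35%, with an unprinted fluorescence ratio check between 0.5 and 1.5, limit read from the data, passing the limit was not always enough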
#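 Test system: purified human Csn5 enzyme expressed in HEK293T cells. Amount: 0.24 nM enzyme. Reagent: SCFSkp2-Nedd8OG substrate at 10 nM final. Schedule: 90 min incubation of compound, enzyme and substrate at room temperature. Detection: fluorescence polarization. Read-out: % inhibition of substrate cleavage by Csn5.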
# HNF4A DNA FP – change in binding of human HNF4 alpha to DNA; HNF4a-FITC DNA binding, fluorescence polarization, 1 h; activity change, % at 10 µM; hit rate 0.3% among 360,000; AID 1224865; in the data active = activity change above about 30%, passing the limit was not always enough
# Target sequence (P41235 whole entry, looked up): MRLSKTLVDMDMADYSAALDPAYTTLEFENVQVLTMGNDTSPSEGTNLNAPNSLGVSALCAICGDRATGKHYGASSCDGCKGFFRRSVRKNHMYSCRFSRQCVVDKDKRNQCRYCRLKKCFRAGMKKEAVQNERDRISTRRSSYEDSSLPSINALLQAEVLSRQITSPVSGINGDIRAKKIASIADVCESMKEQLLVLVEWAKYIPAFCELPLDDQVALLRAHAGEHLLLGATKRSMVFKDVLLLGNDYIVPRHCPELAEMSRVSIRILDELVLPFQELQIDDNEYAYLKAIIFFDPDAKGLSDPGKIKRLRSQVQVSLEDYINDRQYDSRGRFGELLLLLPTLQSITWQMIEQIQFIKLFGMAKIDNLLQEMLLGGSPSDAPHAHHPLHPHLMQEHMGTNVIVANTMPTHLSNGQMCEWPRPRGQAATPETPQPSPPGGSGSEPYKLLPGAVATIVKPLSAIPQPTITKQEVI
# Xi reactivation – X-chromosome reactivation activator. XiGFP mouse fibroblasts, % GFP-positive cells imaging, 3 d; cells co-treated with 5-aza-dC sensitizer; scaled so ellipticine positive control = 100%. activation, % at 7.58 µM. hit rate 0.055% among 360,000;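 active = mean normalized replicate activation at least 10% and every replicate at or above 10%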
#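 Schedule: 3 d treatment, 15 min room-temperature fixation; system: 68-5-11 XiGFP fibroblast line; buffer or medium: DMEM plus 5-aza-dC sensitizer; control set: ellipticine 6 µM positive control; compound: one concentration, pinned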
# Rpn11 inh conf – Rpn11 inhibition confirmation, single concentration; shares compounds with Rpn11 inh; purified human 26S proteasome, Ub4-pepOG fluorescence polarization; proteasome pretreated with epoxomicin; inhibition, % at 20 µM; hit rate 29% among 1,900; AID 602318
# MMP-2 counter – blocks human MMP-2, flagging nonselective RPN11 hits; shares compounds with Rpn11 inh; hit rate 4% among 1,900; recombinant MMP-2, FRET peptide cleavage fluorescence; inhibition, % at 20 µM;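 note: human MMP-2 activated beforehand with APMA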
# Thrombin inh – blocks bovine thrombin, flagging nonselective RPN11 hits; shares compounds with Rpn11 inh; bovine thrombin cleavage of Ub4-pepOG, fluorescence polarization; inhibition, % at 20 µM; hit rate 13% among 1,900;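 active = mean inhibition at least 40% at 20 µM, or signal 3 deviations below plate average, so some actives read negative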
# Hits are given with their value; - = inactive; . = no result given. In the library only some 1.3% were active in any assay of this set; here they are far more common. Cut-off read from the data, not from the text of the source, unless noted: active = inhibition above about 40%; inactive = the rest.
SMILES,Rpn11 inh,aDG glyco act,TPT1 inhibitor,CSN inh,HNF4A DNA FP,Xi reactivation,Rpn11 inh conf,MMP-2 counter,Thrombin inh
COc1ccc2c(C)nc(Nc3nc(-c4ccccc4)cc(=O)[nH]3)nc2c1,45,-,-,-,-,-,-,-,-
CN(C)c1ccc(/C=C2/C=C(c3ccc4c(c3)CCCC4)OC2=O)cc1,68.6,-,-,-,45.4,-,-,-,-
O=C(Nc1nc(-c2ccco2)c(-c2ccco2)s1)c1c(F)cccc1Cl,52.8,-,.,48.9,-,-,-,-,-
Cc1ccc(-n2nc3c(N4CCC(C(=O)N5CCN(C)CC5)CC4)nnc(C)c3c2C)cc1,41,-,-,-,-,-,-,-,-
O=C(Nc1nc(-c2ccc(F)c(F)c2)cs1)Nc1ccc(F)cc1F,56,-,-,-,-,-,79,-,-
O=C(C1CCOCC1)N1[C@@H](CO)[C@@H](c2ccccc2)C12CN(Cc1cccc(Cl)c1)C2,.,.,.,.,.,-,.,.,.
CCOC(=O)N1CCN(C(=O)c2cc(OC)c(OC)c(OC)c2)CC1,35,-,-,-,-,-,-,-,-
COc1ccc2c3c([nH]c2c1)[C@@H](CO)N(C(=O)Nc1c(C)noc1C)CC31CCN(CC2CCCCC2)CC1,.,.,.,.,.,-,.,.,.
O=C(c1ccccn1)N1C[C@@H]2[C@H](c3ccccc31)[C@@H](CO)N2C(=O)C1CCCCC1,.,.,.,.,.,-,.,.,.
O=C(O)c1ccc(N/N=C/c2ccc(-c3cccc(Cl)c3)o2)cc1,-,-,-,-,-,-,.,.,.
COc1cccc(C2c3c(C)nn(-c4ccc([N+](=O)[O-])cc4)c3N=C3C(=O)Nc4ccccc4N32)c1 (stereo unspecified),46,-,-,-,57,-,-,-,-
CCCn1c(=N)n(CC(=O)c2ccc([N+](=O)[O-])cc2)c2ccccc21,-,-,-,-,-,-,.,.,.
COc1ccc2oc(=O)c(C(=O)NCc3ccccc3)cc2c1,-,-,-,-,-,-,.,.,.
C[C@@H]1CN([C@H](C)CO)C(=O)c2cc(NS(=O)(=O)c3ccc(Cl)cc3)ccc2O[C@@H](C)CCCCO[C@@H]1CN(C)C(=O)c1ccncc1,.,.,.,.,.,-,.,.,.
O=C(O)c1ccc(/C=C/c2nc3ccccc3c(=O)[nH]2)cc1,-,-,-,-,-,-,.,.,.
O=C1c2cccc3cccc(c23)C(=O)N1c1ccc2ncccc2c1,136.5,-,-,-,-,.,41.4,-,-
CC1(C(=O)O)Sc2[nH]c(=O)sc2C2c3ccccc3OC(=O)C21 (stereo unspecified),48.5,-,-,-,39.1,.,-,-,-
c1ccc(Cn2c(SCc3nc4ccccc4s3)nnc2-c2ccco2)cc1,74.5,-,-,44.6,-,.,-,-,-
O=C(C[C@@H]1CC[C@H](NC(=O)c2ccncc2)[C@H](CO)O1)Nc1ccccc1,.,.,.,.,.,-,.,.,.
C[C@H](CO)N1C[C@H](C)[C@H](CN(C)C(=O)Nc2ccc(F)cc2)Oc2ccc(NC(=O)Cc3ccccc3)cc2CC1=O,.,.,.,.,.,-,.,.,.
CN1C(=O)c2cc(NC(=O)C3CCOCC3)ccc2OC[C@@H]2O[C@H](CC(=O)O)CC[C@@H]21,.,.,.,.,.,-,.,.,.
C[C@H]1CN([C@@H](C)CO)C(=O)CCCn2cc(nn2)CO[C@@H]1CN(C)Cc1ccncc1,.,.,.,.,.,-,.,.,.
COc1ccc(C2CC(c3ccccc3)=NN2C(=O)COC(=O)c2ccc(Cl)nc2)cc1 (stereo unspecified),42,-,-,-,-,-,-,-,-
O=C(NCC[C@H]1CC[C@@H](NC(=O)C2CCCC2)[C@@H](CO)O1)c1cnccn1,.,.,.,.,.,-,.,.,.
NC(N)=NCCCS(=O)(=O)Nc1ccc(Nc2c3ccccc3nc3cc([N+](=O)[O-])ccc23)cc1,73.4,-,.,-,-,-,-,-,48.1
SMILES,Rpn11 inh,aDG glyco act,TPT1 inhibitor,CSN inh,HNF4A DNA FP,Xi reactivation,Rpn11 inh conf,MMP-2 counter,Thrombin inh
CC(=O)N(C)C[C@@H]1Oc2ncc(C#Cc3cccc(F)c3)cc2C(=O)N([C@@H](C)CO)C[C@H]1C,.,.,.,.,.,-,.,.,.
CC(=O)N1CC[C@H]2[C@@H]1c1cc(-c3ccc(C#N)cc3)ccc1N(C)[C@H]2CO,.,.,.,.,.,-,.,.,.
O=C(CCN1C(=O)/C(=C/C=C/c2ccccc2)SC1=S)Nc1ccccn1,38,-,-,-,-,-,-,-,-
Clc1ccc(Nc2nc3ccccc3n3nnnc23)cc1,44,-,-,-,-,.,-,-,-
O=c1[nH]c(CN2CCN(S(=O)(=O)c3ccccc3C(F)(F)F)CC2)nc2sc3c(c12)CCCC3,71.0,-,-,-,-,-,-,-,-
CCn1c(=O)cc(C(F)(F)F)[nH]c1=S,53.0,-,-,-,-,-,-,-,-
CC(=O)c1ccccc1NC(=O)Cn1c(=O)cnc2ccccc21,41.1,-,-,-,-,-,-,-,-
Nc1cccn2c(-c3ccc(Cl)c(Cl)c3)cnc12,54,-,-,-,-,-,-,-,-
O=C(CC1Nc2ccccc2NC1=O)Nc1cc(Cl)cc(Cl)c1 (stereo unspecified),-,-,-,-,-,.,.,.,.
C=CC1=C(C(=O)O)N2C(=O)C(NC(=O)Cc3ccccc3)C2SC1 (stereo unspecified),137.5,-,-,54.3,-,.,-,-,-
CCCCCCCCCCOC(=O)Cn1c(COc2ccc(Cl)cc2)[n+](C)c2ccccc21,51.6,-,-,-,-,-,49.8,-,-
CCn1c(CNC(=O)COc2ccc(C(C)C)cc2)nnc1SCC(=O)Nc1ccc(F)cc1,-,-,-,-,-,.,.,.,.
CC(OC(=O)c1cccs1)C(=O)NC1CC1 (stereo unspecified),38,-,-,-,-,-,-,-,-
c1ccc(-c2nnc(-c3ccccc3)nn2)cc1,-,-,-,-,-,-,.,.,.
COc1ccc(/C=c2\sc3nc(-c4ccccc4)c(-c4ccccc4)n3c2=O)cc1OC,140,-,-,-,-,.,-,-,-
O=C(Nc1nc2c(s1)CCCC2)c1ccc(Br)o1,89.7,-,-,-,-,.,-,-,-
O=C1CS(=O)(=O)N(Cc2ccccc2F)c2ccc(Br)cc21,50,-,.,-,-,-,-,-,-
CCOC(=O)C1=C(CC)OC(N)=C(C#N)C1c1ccc(OC)c(C)c1OC (stereo unspecified),-,-,-,-,-,-,.,.,.
CCOc1cc(/C=C2\SC(N)=NC2=O)ccc1O,43,-,-,-,-,-,-,-,-
CC(C)[C@@H]1COCc2cn(nn2)CC[C@@H](Cc2ccccc2)C(=O)N1,.,.,.,.,.,-,.,.,.
